Data set [1] concerns the target Type-2 angiotensin II receptor (Sus scrofa). The data set can be described thus: Displacement of [125I]-Ang II from pig uterus membrane angiotensin II type 2 (AT2) receptor.
In data set [2] the target is T1, Angiotensin II receptor (AT-1) type-1 (Rattus norvegicus, UniProt P29089+P25095).
T1 sequence (P29089 whole entry): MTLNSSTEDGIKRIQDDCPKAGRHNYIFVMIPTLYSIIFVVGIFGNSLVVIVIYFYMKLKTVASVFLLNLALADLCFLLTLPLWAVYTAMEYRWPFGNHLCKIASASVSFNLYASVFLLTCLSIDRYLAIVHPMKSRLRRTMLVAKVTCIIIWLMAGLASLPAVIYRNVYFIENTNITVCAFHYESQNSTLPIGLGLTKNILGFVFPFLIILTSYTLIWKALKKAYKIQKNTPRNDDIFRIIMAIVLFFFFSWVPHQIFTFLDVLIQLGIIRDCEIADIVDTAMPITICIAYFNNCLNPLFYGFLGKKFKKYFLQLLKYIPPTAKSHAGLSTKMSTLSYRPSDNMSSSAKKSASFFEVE
T1 sequence (P25095 whole entry): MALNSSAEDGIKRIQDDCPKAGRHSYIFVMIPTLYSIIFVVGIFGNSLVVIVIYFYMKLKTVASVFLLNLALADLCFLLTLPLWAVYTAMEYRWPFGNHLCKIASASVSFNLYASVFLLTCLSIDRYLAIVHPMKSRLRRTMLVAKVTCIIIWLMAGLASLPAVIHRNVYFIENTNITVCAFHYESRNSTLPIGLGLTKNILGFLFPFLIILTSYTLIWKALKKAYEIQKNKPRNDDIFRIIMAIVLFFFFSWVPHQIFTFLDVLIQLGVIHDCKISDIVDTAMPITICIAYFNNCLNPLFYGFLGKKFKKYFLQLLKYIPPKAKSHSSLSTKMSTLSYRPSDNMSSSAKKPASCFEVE
The data set can be described thus: Displacement of [125I]-Ang II from rat liver membrane angiotensin II type 1 (AT1) receptor. A general note: Displacement assays read how much labelled ligand stays bound in the presence of the test substance.

For data set [3], the system named is Rattus norvegicus. The experiment in a line: Concentration of compound required to stimulate secretion of duodenal alkaline secretion in rats when administered intralbuminally was determined. The data set is classed as functional. In a few lines:
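Same anaesthetized Sprague-Dawley duodenal pH-stat preparation (saline perfusate titrated to pH 7.4 with 0.02 M HCl). Here the agonist went into the intraluminal perfusate at 100 µM, with PD 123,319 at 150 µM intraluminally for antagonism. Net change over basal at 30-45 min; n = 5.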

The species entered for data set [4] is Rattus norvegicus. The data set can be described thus: Compound was tested for its ability to rise duodenal alkaline secretion in rats was determined. It counts as functional. In a few lines: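 Anaesthetized (pentobarbital ip 60 mg/kg, then 30 mg kg-1 h-1) nonfasted male Sprague-Dawley rats at 38 °C. Isolated duodenal segment with bile duct diverted, perfused with recirculating isotonic saline. HCO3- output pH-stat titrated to pH 7.4 with 0.02 M HCl. Intravenous infusion; net change is the 30-45 min value minus the last 15 min basal. Mean ± SEM, n = 5; ANOVA with Bonferroni.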

In data set [5] the target is Mitogen-activated protein kinase 3 (Homo sapiens) (UniProt P27361). The experiment in a line: Concentration required to abolish MAPK activity in mouse neuroblastoma and rat glioma hybrid NG 108-15 cells. It counts as functional, cell-based.
For data set [6], the system named is NG108-15. The experiment in a line: Concentration of compound required to induce neurite outgrowth in mouse neuroblastoma and rat glioma hybrid NG 108-15 cells was determined. The data set is classed as functional. In short, it runs like this:
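NG108-15 cells (passage 7-30) in DMEM/10% FBS/HAT at 37 °C, 7% CO2, plated at 3 × 10^4 cells per 35 mm dish. First stimulation 24 h after plating, agonist given daily over 1 pM-1 µM for 3 days. Phase-contrast scoring: a neurite longer than the cell body counts as positive. At least 140 cells, three independent experiments.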

Data set [7] in a line: Bioavailability after oral administration in rat was determined; range is 20-30. It counts as ADME, organism-based. To be noted: in vivo, read-out: Bioavailabiility. In short, it runs like this: (§1)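 Male Sprague-Dawley rats (ca. 6-7 weeks), triplicate groups; oral gavage at 30, 100 and 300 µg/kg and single iv tail-vein bolus at 30 µg/kg. Tail-vein blood at 30 min and 1, 2, 4, 6, 8, 24 h, heparinized plasma, acetonitrile precipitation, LC-MS/MS (positive-ion SRM 476.3→293.2). Bioavailability from AUC0-8h rather than AUC0-∞.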

The nature of data set [8]: Half life after oral administration in rat was determined. It counts as ADME, organism-based. To be noted: in vivo. In short, it runs like this:
as §1

Data set [9] concerns NG108-15. The experiment in a line: Concentration of compound required to induce cell death of mouse neuroblastoma and rat glioma hybrid NG 108-15 cells was determined. It counts as functional. In short, it runs like this:
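NG108-15 neuroblastoma × glioma hybrid cells (passage 7-30) were grown in DMEM with 10% FBS, HAT supplement and gentamycin at 37 °C under 7% CO2. They were treated 24 h after plating, with compound added daily, at 1 pM to 1 µM for 3 days. Cell death was judged by phase-contrast microscopy and micrographs.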

The structures appear in SMILES notation.

Chain of Mitogen-activated protein kinase 3 (Homo sapiens) (P27361 whole entry): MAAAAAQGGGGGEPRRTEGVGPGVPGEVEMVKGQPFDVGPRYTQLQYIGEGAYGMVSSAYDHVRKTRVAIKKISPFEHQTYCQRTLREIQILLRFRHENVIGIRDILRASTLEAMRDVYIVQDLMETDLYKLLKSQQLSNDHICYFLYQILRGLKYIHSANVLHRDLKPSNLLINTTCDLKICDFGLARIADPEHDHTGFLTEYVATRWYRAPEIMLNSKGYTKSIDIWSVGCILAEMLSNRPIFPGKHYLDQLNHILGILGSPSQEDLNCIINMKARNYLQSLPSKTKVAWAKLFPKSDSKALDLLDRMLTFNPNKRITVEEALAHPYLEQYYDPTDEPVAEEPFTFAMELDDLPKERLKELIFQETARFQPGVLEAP

With `CCCCOC(=O)NS(=O)(=O)c1ccc(Cc2cccc(OC)c2)cc1-c1ccc(Cn2c(CC)nc3c(C)cc(C)nc32)cc1`, the half-inhibitory concentration (IC50) in [1] amounted to 101 nM; in data set [2], 1.4 nM. Consider `CCCCOC(=O)NS(=O)(=O)c1sc(CC(C)C)cc1-c1ccc(CC#N)cc1`, for which the inhibition constant Ki in data set [2] stood at 100 nM. The same measure, in the same setting: the same measure for `CCCCOC(=O)NS(=O)(=O)c1sc(CC(C)C)cc1-c1ccc(Cn2cnc3cccnc32)cc1`: more than 10000 nM. Take `Cc1cc(Cn2cnc3c2C[C@@H](C(=O)O)N(C(=O)C(c2ccccc2)c2ccccc2)C3)ccc1N(C)C.O=C(O)C(F)(F)F.O=C(O)C(F)(F)F`: the Activity with Rattus norvegicus [3] worked out at 150 µM; in the data set listed under Rattus norvegicus [4] it was 0.3 mg/h/kg. For the same molecule, the 50% inhibitory concentration (IC50) in [2] was more than 10000 nM. Regarding `CCCCOC(=O)NS(=O)(=O)c1sc(CC(C)C)cc1-c1ccc(Cn2ccnc2C)cc1`, the Ki in data set [2] is recorded as more than 10000 nM. Take `COc1cccc(-c2cc(=O)c3ccccc3o2)c1N`: the Activity in [5] turned out to be 10 µM. As to `CCCCOC(=O)NS(=O)(=O)c1sc(CC(C)C)cc1-c1ccc(C#N)cc1`, the inhibition constant (Ki) in [2] is reported as more than 10000 nM.

Consider `CCCCOC(=O)NS(=O)(=O)c1sc(CC(C)C)cc1Cc1ccc(C#N)cc1`, for which the inhibition constant Ki in data set [2] was more than 10000 nM. The same measure, in the same setting: in the case of `CCCCOC(=O)NS(=O)(=O)c1sc(CC(C)C)cc1Cc1ccc(-n2ccnc2)cc1` it was more than 10000 nM.

For the molecule `CCCCOC(=O)NS(=O)(=O)c1sc(CC(C)C)cc1-c1ccc(Cn2c(CC)nc3ccccc32)cc1`, the inhibitory constant (Ki) in [2] is given as more than 10000 nM.

Take `CCCCOC(=O)NS(=O)(=O)c1sc(CC(C)C)cc1-c1ccc(Cn2cnc3ccccc32)cc1`: the Ki in data set [2] was determined as 500 nM. As to `CCCCOC(=O)NS(=O)(=O)c1sc(CC(C)C)cc1-c1ccc(Cn2ccnc2)cc1` [BULOXIBUTID], the Activity was 100 µM with Rattus norvegicus [3], more than 0.1 nM with NG108-15 [6], 0.03 mg/h/kg in the data set listed under Rattus norvegicus [4] and 1 µM in the data set with NG108-15 [9]. Moreover, in data set [7], the bioavailability was less than 30%. In data set [8], this molecule had a half-life of 4 h. In [2], this molecule yielded a Ki of more than 10000 nM.

In the case of `CCCCOC(=O)NS(=O)(=O)c1sc(CC(C)C)cc1-c1ccc(Cn2c(CC)nc3c(C)cc(C)nc32)cc1`, in data set [2], the IC50 turned out to be 1.1 nM and the inhibition constant Ki was 3.9 nM.

As usually defined, the IC50 is the midpoint of a concentration-inhibition curve. Read a high IC50 as a need for much substance. A word on the Ki: it is the equilibrium dissociation constant of an inhibitor or competing ligand from its target. A word on the half-life: it is how long it takes for the measured level to halve. Low readings indicate fast loss, high ones slow loss.

(Values after ChEMBL document CHEMBL1138699, “Design, synthesis, and biological evaluation of the first selective nonpeptide AT2 receptor agonist” (J Med Chem, 2004).)
